Reference: ChEMBL document CHEMBL4334460, “Madecassic Acid Derivatives as Potential Anticancer Agents: Synthesis and Cytotoxic Evaluation” (2019)
Calls of active or inactive are those of the source. No cut-off for these calls is given here.

Columns and labels:
HCT-15 = assay: Antiproliferative activity against human HCT15 cells assessed as growth inhibition after 48 hrs by sulforhodamine B assay; assay type: functional; settings: HCT-15, 48 h
CCRF-CEM [1] = assay: Antiproliferative activity against human CCRF-CEM cells assessed as cell growth at 10 uM after 48 hrs by sulforhodamine B assay relative to control; assay type: functional; settings: pooled result: one value given for 60 cell lines, strains, targets or settings, read-out: Activity
Method in brief: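 NCI-60 one-dose screen: cells exposed to test compound at a single 10 μM concentration, viability after 48 h read by sulforhodamine B staining; value is growth percent versus negative control, with a time-zero cell control used to determine total cell growth.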

UO-31 = assay: Antiproliferative activity against human UO31 cells assessed as growth inhibition after 48 hrs by sulforhodamine B assay; assay type: functional; settings: UO-31, 48 h
Method in brief: (§1)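 NCI-60 five-dose follow-up, run only when the one-dose screen indicated activity. Doses 100 μM down to 0.01 μM in log steps (0.01, 0.1, 1, 10, 100 μM). 48 h incubation with sulforhodamine B read-out. A time-zero cell control allowed calculation of GI50 from % growth vs concentration dose–response curves.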

CCRF-CEM [2] = assay: Antiproliferative activity against human CCRF-CEM cells assessed as growth inhibition after 48 hrs by sulforhodamine B assay; assay type: functional; settings: pooled result: one value given for 58 cell lines, strains, targets or settings
COLO 205 [3] = assay: Induction of cell cycle arrest in human COLO205 cells assessed as increase in accumulation of cells at G2/M phase at 2 uM after 24 hrs by PI/RNase staining based flow cytometry (reference value: 18.6%); assay type: functional
Method in brief: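 Positive-control arm of the COLO 205 cell-cycle assay: nocodazole 2 μM for 24 h. Culture conditions as above (RPMI, 10% FBS, 37 °C, 5% CO2). Ethanol-fixed cells stained with PI/RNase 40 min at 37 °C and analysed by imaging cytometry for phase distribution. Three independent experiments.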

COLO 205 [4] = assay: Induction of cell cycle arrest in human COLO205 cells assessed as cell population at G0/G1 phase at 20 uM after 48 hrs by PI/RNase staining based flow cytometry (reference value: 63.8%); assay type: functional
Method in brief: (§2)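 COLO 205 cells grown at 37 °C, 5% CO2 in RPMI with 10% FBS and penicillin/streptomycin. Treated 48 h with 10 or 20 μM compound or DMSO vehicle. Cells trypsinized, fixed in ethanol 15 min on ice, stained with PI/RNase solution 40 min at 37 °C, then analysed by imaging cytometry. % cells per phase given as mean ± SD of three independent experiments.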

COLO 205 [5] = assay: Induction of cell cycle arrest in human COLO205 cells assessed as cell population at G2/M phase at 20 uM after 48 hrs by PI/RNase staining based flow cytometry (reference value: 18.6%); assay type: functional; method in brief: as §2
[6] = Selectivity ratio of GI50 for human Hs 578T cells to GI50 for human MCF7 cells; assay type: functional
[7] = Selectivity ratio of GI50 for human Hs 578T cells to GI50 for human MDA-MB-468 cells; assay type: functional
SK-MEL-5 = assay: Antiproliferative activity against human SK-MEL-5 cells assessed as growth inhibition after 48 hrs by sulforhodamine B assay; assay type: functional; settings: SK-MEL-5, 48 h
[8] = Selectivity ratio of GI50 for human NCI-H226 cells to GI50 for human NCI-H23 cells; assay type: functional
COLO 205 [9] = assay: Induction of cell cycle arrest in human COLO205 cells assessed as cell population at G0/G1 phase at 10 uM after 48 hrs by PI/RNase staining based flow cytometry (reference value: 63.8%); assay type: functional; method in brief: as §2
COLO 205 [10] = assay: Induction of cell cycle arrest in human COLO205 cells assessed as cell population at S phase at 10 uM after 48 hrs by PI/RNase staining based flow cytometry (reference value: 16.3%); assay type: functional; method in brief: as §2
[11] = Selectivity ratio of GI50 for human OVCAR5 cells to GI50 for human OVCAR4 cells; assay type: functional
[12] = Selectivity ratio of GI50 for human Hs 578T cells to GI50 for human T47D cells; assay type: functional
[13] = Selectivity ratio of GI50 for human RXF 393 cells to GI50 for human CAKi1 cells; assay type: functional
UACC-257 [14] = assay: Antiproliferative activity against human UACC257 cells assessed as reduction in cell viability after 48 hrs by SRB assay; assay type: functional; settings: UACC-257, 48 h, read-out: LC50 (the source's name)
Method in brief: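 NCI-60 five-dose testing at 100, 10, 1, 0.1 and 0.01 μM (log dilutions). After 48 h incubation, viability was read by sulforhodamine B staining. A time-zero cell control gave total growth per cell line. GI50, TGI and LC50 were calculated from % growth versus concentration curves.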

[15] = Selectivity ratio of GI50 for human NCI-H226 cells to GI50 for human NCI-H460 cells; assay type: functional
COLO 205 [16] = assay: Induction of cell cycle arrest in human COLO205 cells assessed as cell population at G2/M phase at 10 uM after 48 hrs by PI/RNase staining based flow cytometry (reference value: 18.6%); assay type: functional; method in brief: as §2
COLO 205 [17] = assay: Induction of mitochondrial dysfunction in human COLO205 cells assessed as reduction in mitochondrial membrane potential by measuring shift in red to green fluorescence after 48 hrs by JC-1 staining based inverted microscopic analysis; assay type: functional, cell-based
Method in brief: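 COLO 205 cells (5 × 10^5) grown on coverslips overnight, then treated 48 h with 10 or 20 μM compound or DMSO. Fresh medium with 4 μg/mL JC-1 added for 30 min at 37 °C. Cells washed twice and imaged immediately by inverted fluorescence microscopy (40× objective) at room temperature, scoring red aggregate vs green monomer fluorescence.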

UACC-257 [18] = assay: Antiproliferative activity against human UACC257 cells assessed as growth inhibition after 48 hrs by sulforhodamine B assay; assay type: functional; settings: UACC-257, 48 h; method in brief: as §1
COLO 205 [19] = assay: Antiproliferative activity against human COLO205 cells assessed as growth inhibition after 48 hrs by sulforhodamine B assay; assay type: functional; settings: COLO 205, 48 h
COLO 205 [20] = assay: Induction of cell cycle arrest in human COLO205 cells assessed as cell population at S phase at 20 uM after 48 hrs by PI/RNase staining based flow cytometry (reference value: 16.3%); assay type: functional; method in brief: as §2

Structure (SMILES)	GI50 (HCT-15)	GI50 (CCRF-CEM [2])	growth at 10 µM (CCRF-CEM [1])	GI50 (UO-31)	further results
COC(=O)[C@]12CC[C@@H](C)[C@H](C)[C@H]1C1=CC[C@@H]3[C@@]4(C)CC(=O)[C@H](OC(=O)/C=C/c5ccccc5)[C@@]5(C)COC(=C45)C[C@@]3(C)[C@]1(C)CC2	–	–	78.2%	–	–
C[C@H]1[C@H](C)CC[C@]2(C(=O)O)CC[C@]3(C)C(=CC[C@@H]4[C@@]5(C)C[C@@H](O)[C@H](O)[C@@](C)(CO)[C@@H]5[C@H](O)C[C@]43C)[C@H]12 [MADECASSIC ACID]	–	–	99.2%	–	–
COC(=O)Nc1nc2cc(C(=O)c3cccs3)ccc2[nH]1	–	–	–	–	Activity (COLO 205 [3]): Active
COC(=O)[C@]12CC[C@@H](C)[C@H](C)[C@H]1C1=CC(=O)[C@@H]3[C@@]4(C)C[C@@H](O)[C@H](O)[C@@]5(C)COC(=C45)C[C@@]3(C)[C@]1(C)CC2	–	–	51.5%	–	–
COC(=O)[C@]12CC[C@@H](C)[C@H](C)[C@H]1C1=CC[C@@H]3[C@@]4(C)C=C(O)C(=O)C(C)=C4C(=O)C[C@@]3(C)[C@]1(C)CC2	–	–	67.8%	–	–
COC(=O)[C@]12CC[C@@H](C)[C@H](C)[C@H]1C1=CC(=O)[C@@H]3[C@@]4(C)C[C@@H](OC(C)=O)[C@H](OC(C)=O)[C@@](C)(COC(C)=O)[C@@H]4C(=O)C[C@@]3(C)[C@]1(C)CC2	–	–	45.8%	–	–
COC(=O)[C@]12CC[C@@H](C)[C@H](C)[C@H]1C1=CC[C@@H]3[C@@]4(C)CC(=O)[C@H](OC(=O)c5ccco5)[C@@]5(C)COC(=C45)C[C@@]3(C)[C@]1(C)CC2	0.5 µM	2.3 µM	27.2%	1.7 µM	Activity (COLO 205 [4]): 89.1%; Activity (COLO 205 [5]): 6.2%; RatioGI50 [6]: >100; RatioGI50 [7]: >100; TGI (SK-MEL-5): 2.6 µM; RatioGI50 [8]: >50; Activity (COLO 205 [9]): 88.4%; Activity (COLO 205 [10]): 3.8%; RatioGI50 [11]: >50; RatioGI50 [12]: >100; RatioGI50 [13]: >50; CC50 (UACC-257 [14]): 50.1 µM; RatioGI50 [15]: >100; Activity (COLO 205 [16]): 6.6%; Activity (COLO 205 [17]): Dose-dependent effect; TGI (UACC-257 [18]): 3 µM; TGI (COLO 205 [19]): 3 µM; Activity (COLO 205 [20]): 3.3%
COC(=O)[C@]12CC[C@@H](C)[C@H](C)[C@H]1C1=CC[C@@H]3[C@@]4(C)C[C@@H](O)[C@H](O)[C@@]5(C)COC(=C45)C[C@@]3(C)[C@]1(C)CC2	–	–	85.8%	–	–

Second part, led by results:

GI50 (HCT-15)	GI50 (CCRF-CEM [2])	Structure (SMILES)	growth at 10 µM (CCRF-CEM [1])	GI50 (UO-31)	further results
10 µM	10 µM	COC(=O)[C@]12CC[C@@H](C)[C@H](C)[C@H]1C1=CC[C@@H]3[C@@]4(C)CC(=O)[C@H](O)[C@@](C)(CO)[C@@H]4C(=O)C[C@@]3(C)[C@]1(C)CC2	-22.4%	10 µM	–
12.9 µM	12.9 µM	COC(=O)[C@]12CC[C@@H](C)[C@H](C)[C@H]1C1=CC[C@@H]3[C@@]4(C)C[C@@H](O)[C@H](O)[C@@](C)(CO)[C@@H]4[C@H](O)C[C@@]3(C)[C@]1(C)CC2	-54.1%	12.9 µM	–
1.7 µM	1.7 µM	COC(=O)[C@]12CC[C@@H](C)[C@H](C)[C@H]1C1=CC[C@@H]3[C@@]4(C)C[C@@H](OC(C)=O)[C@H](OC(C)=O)[C@@](C)(COC(C)=O)[C@@H]4[C@H](O)C[C@@]3(C)[C@]1(C)CC2	8%	1.7 µM	–
4.9 µM	4.9 µM	COC(=O)[C@]12CC[C@@H](C)[C@H](C)[C@H]1C1=CC[C@@H]3[C@@](C)(CC#N)C4=C(C[C@@]3(C)[C@]1(C)CC2)OC[C@]4(C)C=O	-18.1%	4.9 µM	–
12 µM	12 µM	COC(=O)[C@]12CC[C@@H](C)[C@H](C)[C@H]1C1=CC[C@@H]3[C@@]4(C)C=C(O)C(=O)C(C)=C4CC[C@@]3(C)[C@]1(C)CC2	31.7%	12 µM	–
18.2 µM	18.2 µM	COC(=O)[C@]12CC[C@@H](C)[C@H](C)[C@H]1C1=CC[C@@H]3[C@@]4(C)CC(=O)[C@H](O)[C@@]5(C)COC(=C45)C[C@@]3(C)[C@]1(C)CC2	-62.9%	18.2 µM	–
8.9 µM	8.9 µM	COC(=O)[C@]12CC[C@@H](C)[C@H](C)[C@H]1C1=CC[C@@H]3[C@@]4(C)C=C(O)C(=O)[C@@]5(C)COC(=C54)C[C@@]3(C)[C@]1(C)CC2	-58.9%	8.9 µM	–
6.6 µM	6.6 µM	COC(=O)[C@]12CC[C@@H](C)[C@H](C)[C@H]1C1=CC[C@@H]3[C@@]4(C)C/C(=N\O)[C@H](O)[C@@]5(C)COC(=C45)C[C@@]3(C)[C@]1(C)CC2	-76.9%	6.6 µM	–
2.3 µM	2.3 µM	COC(=O)[C@]12CC[C@@H](C)[C@H](C)[C@H]1C1=CC[C@@H]3[C@@]4(C)C[C@@H](OC(=O)c5ccco5)[C@H](O)[C@@](C)(CO)[C@@H]4[C@H](O)C[C@@]3(C)[C@]1(C)CC2	-83%	2.3 µM	–
11 µM	11 µM	COC(=O)[C@]12CC[C@@H](C)[C@H](C)[C@H]1C1=CC[C@@H]3[C@@]4(C)C[C@@H](OC(C)=O)[C@H](O)[C@@](C)(CO)[C@@H]4[C@H](O)C[C@@]3(C)[C@]1(C)CC2	-79.2%	11 µM	–
2.4 µM	2.4 µM	COC(=O)[C@]12CC[C@@H](C)[C@H](C)[C@H]1C1=CC[C@@H]3[C@@]4(C)C[C@@H](OC(=O)/C=C/c5ccccc5)[C@H](O)[C@@](C)(CO)[C@@H]4[C@H](O)C[C@@]3(C)[C@]1(C)CC2	-4.8%	2.4 µM	–
17 µM	17 µM	COC(=O)[C@]12CC[C@@H](C)[C@H](C)[C@H]1C1=CC[C@@H]3[C@@]4(C)C[C@@H](O)[C@H](O)[C@@](C)(CO)C4=CC[C@@]3(C)[C@]1(C)CC2	-55.4%	17 µM	–
